# Experimental data from different studies.
# Each line is one published result; the experiments were not run side by side.
# Target: Dual specificity mitogen-activated protein kinase kinase 1 (MAP2K1, Homo sapiens, UniProt Q02750)
Structure (SMILES),read-out,technique,tested at,remaining binding
COc1cc2ncnc(Nc3ccc(F)c(Cl)c3)c2cc1OCCCN1CCOCC1,cell-free assay,competition with immobilised ligand,0.1 µM,100%
CC(C)(C)c1ccc(-c2nc(CBr)nn2-c2cccc(O)c2)cc1,cell-free assay,competition with immobilised ligand,10 µM,83%
Nc1ncc2c(n1)-c1c([nH]c3ccc(C#CC4CC4)cc13)CCCC2,binding,competition with immobilised ligand,1 µM,100%
Cc1cnn2ncc(-c3ccnc(N(C)C)n3)c2c1,binding,,1 µM,82%
C[C@@H]1CN(c2ccc3ncc(-c4ccc5[nH]nc(C6CC6)c5c4)n3n2)C[C@H](C)O1,binding,competition with immobilised ligand,50 nM,80%
C[C@H]1CCN(c2nccc(-c3cnn4ncccc34)n2)C1,binding,competition with immobilised ligand,1 µM,66%
O=C(Nc1c[nH]nc1C(=O)NC1CCNCC1)c1cc(F)cc(F)c1,binding,competition with immobilised ligand,1 µM,80%
Cc1c(-c2ccccc2)oc2c(C(=O)OCCN3CCCCC3)cccc2c1=O,cell-free assay,competition with immobilised ligand,10 µM,95%
CN(c1nccc(-c2cnn3ncccc23)n1)C1CC1,binding,,1 µM,100%
O=C1CCc2cc(Nc3cc(OC4CCOCC4)c([N+](=O)[O-])cc3Cl)ccc2N1,cell-free assay,competition with immobilised ligand,1 µM,72%
CNC(=O)[C@@H]1CC[C@@H](n2c(-c3ccc4cnccc4c3)nc3ccc(C(=O)NCc4cccc(C(N)=O)c4)cc32)C1,binding,competition with immobilised ligand,1 µM,100%
CCN(CC)Cc1cc(Nc2ccnc3cc(Cl)ccc23)ccc1O,cell-free assay,competition with immobilised ligand,0.1 µM,95%
C[C@H](c1ccc(F)cc1)N(Cc1cccc(C(=O)O)c1)C(=O)c1cnc2ccccc2c1,cell-free assay,competition with immobilised ligand,1 µM,100%
F[C@@H]1CCN(c2nccc(-c3cnn4ncccc34)n2)C1,binding,,1 µM,89%
CC1=C(C#N)C(c2ccc3c(c2)c(NC(=O)c2ccccc2C)nn3C)C(C#N)=C(C)N1,cell-free assay,competition with immobilised ligand,1 µM,87%
Cc1cnc(Nc2ccc(C(=O)N3CCC(N4CCCC4)CC3)cc2)nc1-c1cc2ccccc2s1,binding,competition with immobilised ligand,1 µM,25%
C[C@H](c1cccc(C#N)c1)n1cc(Cl)cc(C(N)=O)c1=N,cell-free assay,competition with immobilised ligand,1 µM,75%
CS(=O)(=O)CCNCc1ccc(-c2ccc3ncnc(Nc4ccc(OCc5cccc(F)c5)c(Cl)c4)c3c2)o1,cell-free assay,competition with immobilised ligand,0.1 µM,95%
O=C(NCCCN1CCOCC1)c1ccc(Nc2nccc(-c3cc4ccccc4s3)n2)cc1,binding,competition with immobilised ligand,1 µM,75%
COc1ncc2cc3ccccc3nc2c1C#N,cell-free assay,competition with immobilised ligand,5 µM,90%
CN(C)c1ncnc(-c2ccc3nc(Nc4cc(CN5CCN(C(=O)CC(F)(F)F)CC5)ccn4)[nH]c3c2)c1Cl,cell-free assay,competition with immobilised ligand,1 µM,78%
COc1cnc(Nc2cccc(S(N)(=O)=O)c2)nc1N1CCN(c2ccccc2)CC1,binding,competition with immobilised ligand,1 µM,90%
CC(=O)N1CCC(c2ccc(C(=O)NC(=N)N)cc2C(F)(F)F)CC1,cell-free assay,competition with immobilised ligand,1 µM,97%
FC(F)(F)Oc1cccc(-c2cnc3ccc(-c4ccncc4)nn23)c1,cell-free assay,competition with immobilised ligand,5 µM,70%
Cc1ccc(NC(=O)c2ccc(CN3CCN(C)CC3)cc2)cc1Nc1nccc(-c2cccnc2)n1,cell-free assay,competition with immobilised ligand,10 µM,94%
CCCOc1ccc([C@@H]2[C@@H](C(=O)O)[C@H](c3ccc4c(c3)OCO4)CN2CC(=O)Nc2c(CC)cccc2CC)cc1,cell-free assay,competition with immobilised ligand,1 µM,93%
CN1CC[C@H](c2c(O)cc(O)c3c(=O)cc(-c4ccccc4Cl)oc23)[C@H](O)C1,cell-free assay,competition with immobilised ligand,10 µM,92%
c1cnn2ncc(-c3ccnc(N4CCC45COC5)n3)c2c1,binding,competition with immobilised ligand,1 µM,69%
CNC(=O)c1cc(Oc2ccc(NC(=O)Nc3ccc(Cl)c(C(F)(F)F)c3)cc2)ccn1,cell-free assay,competition with immobilised ligand,10 µM,99%
COc1ccc2c(c1)O[C@@H](c1ccc(OC)c(OC)c1)C[C@H]2NC(=O)C1(c2ccc3c(c2)OC(F)(F)O3)CC1,cell-free assay,competition with immobilised ligand,1 µM,86%
O=C(NCCCN1CCOCC1)c1ccc(Nc2ncc(Cl)c(-c3ccc(Cl)s3)n2)cc1,binding,competition with immobilised ligand,1 µM,63%
CCN(CC)CCNC(=O)c1c(C)[nH]c(/C=C2\C(=O)Nc3ccc(F)cc32)c1C,cell-free assay,competition with immobilised ligand,0.1 µM,51%
